The target in data set [1] is T1, C-X-C chemokine receptor type 1 (Homo sapiens, UniProt P25024).
T1 sequence (P25024 whole entry): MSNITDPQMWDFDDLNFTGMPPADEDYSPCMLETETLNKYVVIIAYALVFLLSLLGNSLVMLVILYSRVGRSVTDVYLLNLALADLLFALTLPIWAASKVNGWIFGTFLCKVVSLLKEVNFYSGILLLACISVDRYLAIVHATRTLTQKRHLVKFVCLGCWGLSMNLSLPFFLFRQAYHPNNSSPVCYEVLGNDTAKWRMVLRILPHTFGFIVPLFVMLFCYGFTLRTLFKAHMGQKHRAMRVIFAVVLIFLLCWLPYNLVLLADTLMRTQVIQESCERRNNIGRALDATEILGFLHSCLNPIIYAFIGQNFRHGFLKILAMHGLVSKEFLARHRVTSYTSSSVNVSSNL
In words: Antagonist activity at CXCR1 (unknown origin) transfected in RBL cells assessed as inhibition of IL-8-mediated intracellular calcium release preincubated for 30 mins followed by IL-8 addition by FLUO-4AM-based fluorescent microplate reader analysis. It is filed as functional, cell-based. The method in brief: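 RBL cells stably expressing CXCR1 were preincubated 30 min with compound, then stimulated with IL8. Intracellular calcium release read by FLUO-4AM fluorescence on a microplate reader. IC50 from triplicate experiments, mean ± SE.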
(In general: Calcium flux is commonly read through the fluorescence of an indicator in the cells.)

Data set [2] deals with T2, C-X-C chemokine receptor type 2 (Homo sapiens, UniProt P25025).
T2 sequence (P25025 whole entry): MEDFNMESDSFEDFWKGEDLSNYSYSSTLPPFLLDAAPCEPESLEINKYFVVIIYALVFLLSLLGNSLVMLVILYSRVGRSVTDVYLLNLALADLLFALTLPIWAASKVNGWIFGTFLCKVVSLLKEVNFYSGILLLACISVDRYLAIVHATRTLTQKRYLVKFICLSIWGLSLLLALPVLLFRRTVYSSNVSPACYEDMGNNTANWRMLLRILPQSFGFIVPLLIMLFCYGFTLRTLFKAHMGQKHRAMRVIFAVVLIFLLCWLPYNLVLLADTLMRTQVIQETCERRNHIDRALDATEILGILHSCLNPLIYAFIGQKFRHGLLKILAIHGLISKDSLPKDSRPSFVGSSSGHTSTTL
The data set is described as follows: Antagonist activity at CXCR2 (unknown origin) transfected in RBL cells assessed as inhibition of IL-8-mediated intracellular calcium release preincubated for 30 mins followed by IL-8 addition by FLUO-4AM-based fluorescent microplate reader analysis. It is filed as functional, cell-based.

Data set [3] can be described thus: Metabolic stability in human plasma assessed as compound remaining at 1 uM measured at 4 hrs by LC-MS/MS analysis. In kind it is ADME, cell-free. To be noted: read-out: Stability. The method in brief:
(§1)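 Compound at 1 µM was incubated in human plasma at 37°C for up to 24 h. Samples were taken at 0, 1, 4 and 24 h and analysed by LC-MS/MS, with results reported as % remaining.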

Data set [4] can be described thus: Metabolic stability in human plasma assessed as compound remaining at 1 uM measured at 24 hrs by LC-MS/MS analysis. The settings on record: read-out: Stability. It is filed as ADME, cell-free. In a few lines:
as §1

Data set [5] is described as follows: Solubility of the compound in 0.1 N HCl. It is filed as physicochemical. To be noted: buffer.
Data set [6] has as its system Rattus norvegicus. In words: AUC in rat at 1 mg/kg, po by LC-MS/MS analysis. The settings on record: in vivo. In kind it is ADME, organism-based.
Data set [7] deals with Rattus norvegicus. The data set is described as follows: Antiinflammatory activity in Sprague-Dawley rat ozone model of pulmonary inflammation assessed as reduction in neutrophil influx at 1 mg/kg, iv after 24 hrs by Wright-Giemsa staining assay. In kind it is functional, organism-based. The method in brief: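 Sprague-Dawley rats, n = 4 per cohort, received a single iv dose at t = 0 in DMA/PEG400/0.9% saline (40:40:20). Vehicle groups were kept in air (negative) or 1 ppm ozone (positive), and treated groups in ozone, each for 4 h. At 24 h the rats were sacrificed and BALF was collected. Cells were spun down, Wright-Giemsa stained and neutrophils counted.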

Data set [8] has as its system Plasma. In words: Metabolic stability in rat plasma. It is filed as ADME, cell-free.
Data set [9] can be described thus: Metabolic stability in human plasma assessed as compound remaining at 1 uM measured at 1 hr by LC-MS/MS analysis. The settings on record: read-out: Stability. In kind it is ADME, cell-free. The method in brief:
as §1

For data set [10], the target named is T3, Interleukin-8 receptors, CXCR1/CXCR2 (Homo sapiens, UniProt P25025+P25024).
T3 sequence (P25025 whole entry): T2 sequence (P25025 whole entry)
T3 sequence (P25024 whole entry): T1 sequence (P25024 whole entry)
The data set is described as follows: Antagonist activity at CXCR1/CXCR2 in isolated human PMN assessed as inhibition of IL-8-mediated intracellular calcium flux. It is filed as functional, cell-based. In a few lines:
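Isolated human neutrophils (PMNs); inhibition of calcium flux with IL8 as agonist; IC50 reported as mean ± SE from triplicate experiments.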

A short description of data set [11]: Oral bioavailability in rat at 1 mg/kg by LC-MS/MS analysis. In kind it is ADME, organism-based. The settings on record: in vivo. In a few lines: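 Rats were dosed at 1 mg/kg both intravenously (vehicle dimethylacetamide/PEG400/0.9% saline 40:40:20) and by oral gavage (vehicle 0.1 N HCl or Labrasol, depending on compound). Plasma levels were measured by LC-MS/MS against a calibration curve of compound spiked into rat plasma, run alongside the samples. Oral and IV AUC are reported in μmol·hr/L.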

Data set [12] has as its system Rattus norvegicus. The data set is described as follows: AUC in rat at 1 mg/kg, iv by LC-MS/MS analysis. The settings on record: in vivo. In kind it is ADME, organism-based. The method in brief:
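Rats dosed intravenously at 1 mg/kg in DPS vehicle (dimethylacetamide/PEG400/0.9% saline 40:40:20). Plasma concentrations measured by LC-MS/MS against a calibration curve of test compound spiked in rat plasma, run alongside the samples; AUC given in μmol·hr/L.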

Converted amounts (≈) assume the structure as drawn. The source made the active and inactive calls. No cut-off for these calls is given here.

Take `O=C(Nc1ccc(F)cc1)c1cnc(N(Cc2ccccn2)Cc2ccc(B(O)O)cn2)nc1`: the IC50 (as a rule, the point on the concentration scale where inhibition reaches its midpoint) in data set [1] was found to be 2050 nM; in data set [2] it was 4310 nM.

Take `O=C(Nc1ccc(F)cc1)c1cnc(N(Cc2ccc(B(O)O)cn2)Cc2ccco2)nc1`: the IC50 in [1] stood at 444 nM; in data set [2], 655 nM.

In the case of `O=C(Nc1ccc(F)cc1)c1ccc(N(Cc2ccc(B(O)O)cn2)Cc2ccco2)nc1`, the IC50 in data set [1] came to 3.3 nM; in data set [2], 21 nM.

Turning to `O=C(Nc1ccc(F)cc1)c1ccc(NCc2cccc(B(O)O)c2)nc1`, the values for the IC50 in [1] and in data set [2] were 611 nM and 733 nM, respectively.

Consider `O=C(Nc1ccc(F)cc1)c1ccc(NCc2ccc(B(O)O)cc2)nc1`, for which the IC50 in [1] is 4300 nM; in data set [2], 2200 nM.

For the compound `CN(Cc1ccc(B(O)O)cc1)c1ccc(C(=O)Nc2ccc(F)cc2)cn1`, the IC50 in data set [1] worked out at 1400 nM; in data set [2], 1100 nM.

With `NCCN(Cc1ccc(B(O)O)cn1)c1ncc(C(=O)Nc2ccc(F)cc2)cn1`, the IC50 in [1] and in data set [2] was above 5000 nM in each case.

In the case of `CN(Cc1ccccc1B(O)O)c1ccc(C(=O)Nc2ccc(F)cc2)cn1`, the IC50 in data set [1] and in [2] was above 5000 nM each time.

In the case of `O=C(Nc1ccc(F)cc1)c1ccc(NCc2ccccc2B(O)O)nc1`, the IC50 in data set [1] and in [2] was above 5000 nM in each case.

With `CN(Cc1ccccc1B(O)O)c1ncc(C(=O)Nc2ccc(F)cc2)cn1`, the IC50 in [1] and in [2] was above 5000 nM in each case.

As for `O=C(Nc1ccc(F)cc1)c1ccc(N(Cc2ccc(B(O)O)cn2)CC2CCOCC2)nc1`, the values for the IC50 in [1] and in data set [2] were above 5000 nM and 2300 nM, respectively.

Consider `CN(Cc1ccc(B(O)O)cn1)c1ccc(C(=O)Nc2ccc(F)cc2)cn1`, for which the IC50 in [1] worked out at 1700 nM; in data set [2] it was 81 nM.

Regarding `O=C(Nc1ccc(F)cc1)c1cnc(NCc2ccc(B(O)O)cc2)nc1`, the IC50 in data set [1] was found to be 1700 nM; in data set [2], 2600 nM.

Consider `O=C(O)CN(Cc1ccc(B(O)O)cn1)c1ncc(C(=O)Nc2ccc(F)cc2)cn1`, for which the IC50 in data set [1] and in [2] was above 5000 nM throughout.

As to `O=C(Nc1ccc(F)cc1)c1ccc(N(Cc2ccccn2)Cc2ccc(B(O)O)cn2)nc1`, the IC50 in data set [1] is above 5000 nM; in data set [2], 4850 nM.

Regarding `O=C(Nc1ccc(F)cc1)c1ccc(N(Cc2ccccc2)Cc2ccc(B(O)O)cn2)nc1`, the figures for the IC50 in data set [1] and in [2] were 326 nM and 298 nM, respectively.

With `O=C(Nc1ccc(F)cc1)c1ccc(SCc2cc(OC(F)(F)F)ccc2B(O)O)nc1`, the remaining at 4 h, 1 µM in data set [3] came out at 34%. The remaining at 24 h, 1 µM in [4] is 2%. Moreover, the solubility (in general, how much of the substance goes into solution per volume) in data set [5] is reported as “Insoluble”. Further, the AUC (usually the area under the concentration-time curve, a measure of exposure) in data set [6] (BLD = below limit of detection) is listed as “BLD”. For the same compound, the result in [7] was Active. Besides, the Stability entry in data set [8] is reported as “Stable”. Moreover, the remaining at 1 h, 1 µM in data set [9] was determined as 62%.

As to `O=C(Nc1ccc(F)cc1)c1cnc(N(Cc2ccccc2)Cc2ccc(B(O)O)cn2)nc1`, the remaining at 4 h, 1 µM in data set [3] was determined as 71%. In addition, the remaining at 24 h, 1 µM in data set [4] was determined as 62%. Besides, the solubility in [5] came to 500 µg/mL (≈ 1090 µM). The IC50 stood at 185 nM in data set [10], 7 nM in data set [1] and 4 nM in [2]. The AUC in [6] came to 1.15 µM·h; in data set [12] it was 4.37 µM·h. Moreover, the outcome in data set [7] was Active. Moreover, the Stability result in data set [8] is listed as “Stable”. The bioavailability (as a rule, dose-corrected exposure relative to a reference, in per cent) in [11] amounted to 24%. Also, the remaining at 1 h, 1 µM in data set [9] was 90%.

Take `CN(Cc1cccc(B(O)O)c1)c1ccc(C(=O)Nc2ccc(F)cc2)cn1`: the IC50 in [1] turned out to be 4100 nM; in [2] it was 410 nM.

In the case of `CN(Cc1ccc(B(O)O)cn1)c1ncc(C(=O)Nc2ccc(F)cc2)cn1`, the IC50 worked out at 1700 nM in data set [1] and 933 nM in data set [2].

In the case of `O=C(Nc1ccc(F)cc1)c1cnc(NCc2cccc(B(O)O)c2)nc1`, the figures for the IC50 in data set [1] and in [2] were 1340 nM and 918 nM, respectively.

Turning to `CN(Cc1ccc(B(O)O)cc1)c1ncc(C(=O)Nc2ccc(F)cc2)cn1`, the IC50 turned out to be 681 nM in [1] and 121 nM in data set [2].

Regarding `CN(Cc1cccc(B(O)O)c1)c1ncc(C(=O)Nc2ccc(F)cc2)cn1`, the IC50 in [1] and in [2] was 2500 nM in each case.

(Values after ChEMBL document CHEMBL3608245, “Boronic acid-containing aminopyridine- and aminopyrimidinecarboxamide CXCR1/2 antagonists: Optimization of aqueous solubility and oral bioavailability” (Bioorg Med Chem Lett, 2015).)
